Where two headings read alike, the source gives them in different places.
Key:
[1] = tested on: human AML cell lines (U937, THP-1, NOMO-1, SKM-1, NB4, and OCI-AML3); assay: Human AML cell line viability screen; type: cell-based; conditions: for EC50: Homo sapiens
[2] = tested on: LSCe cells on pretreated OP9 stroma; assay: Stromal pretreatment screen; type: cell-based, mouse
[3] = tested on: dsRed+ LSCe cells and GFP+ HSPCs; assay: BMSC stromal pretreatment with admixed LSCe cells and HSPCs; type: cell-based, mouse; conditions: bone marrow stromal cells pretreated for 3 days
Summary of the method: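 Wild-type C57BL/6 BMSC monolayers (384-well) treated with test compound for 3 days at 33°C/5% CO₂, then rinsed twice with PBS. 1200 GFP⁺ HSPCs (UbiquitinC-GFP mice) and 1200 dsRed⁺ LSCe cells plated together onto them. 5 days later, wells imaged at 10x in dsRed and GFP channels; total cell area per channel per well quantified. Mean ± SEM of quadruplicates.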

[4] = tested on: LSCe cells; assay: Gene-expression profiling of LSCe cells with GSEA; type: cell-based, mouse; conditions: 5 μM, 6 hours, in suspension
Summary of the method: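 250,000 LSCe cells per sample exposed to test compound or DMSO (n = 5 and 2, respectively) for 6 h in suspension in IMDM, 10% FBS, 1% Pen-Strep. RNA extracted, amplified, and hybridized to Illumina MouseRef-8 v2.0 Expression BeadChips.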

[5] = tested on: LSCe cells; assay: LSCe cell co-culture cobblestone area; type: cell-based, mouse; conditions: for EC50: read-out: EC50 for LSCe cells in co-culture (cobblestone area formation), MLL-AF9 LSCe cells in co-culture with stroma; for selective inhibition of LSCe cells relative to normal HSPCs: co-culture; for validated hit from the screen: inhibits LSCe cells relative to normal HSPCs, no significant stromal toxicity
[6] = tested on: patient-derived, primary human leukemia cells; assay: Human CAFC assay, patient-derived leukemia cells on MS-5 stroma; type: cell-based; conditions: lovastatin: treated 6 days, assessed at 5 weeks (2 weeks for FLT3-ITD)
Summary of the method: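 CD34-enriched cells from bone marrow/peripheral blood of AML patients (presentation or relapse) seeded on MS-5 mouse stroma (20,000/well, 96-well, plated 1 day earlier, 37°C/5% CO₂). Seeding density set for one cobblestone per control well at 5 weeks. Medium: α-MEM, 12.5% FCS, 12.5% horse serum, monothioglycerol, 1 µM hydrocortisone, 20 ng/ml human IL-3. Test compound added next day (0.2% DMSO final) for 6 days, then rinsed and refed; half media change at 3 weeks. Score: fraction of replicate wells with ≥6 tightly packed cells beneath stroma.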

[7] = tested on: normal HSPCs; assay: HSPC co-culture on primary bone marrow stromal cells; type: cell-based, mouse
Summary of the method: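 Normal mouse HSPCs (400 per well) were plated in 384-well format on primary CD105⁺ bone-marrow stromal cells and held at 33°C/5% CO₂. The stroma was isolated from GFP-transgenic or wild-type C57BL/6 mice by anti-CD105 magnetic-bead selection and grown 2–3 days at 33°C before use. Test compound was run at 8–12 concentrations in duplicate, with a cytotoxic control at 22 μM.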

[8] = tested on: OP9 or BMSC stromal cells; assay: Stromal toxicity screen; type: cell-based, mouse; conditions: stroma pretreatment
Summary of the method: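 OP9 (6,750/well) or primary BMSC (2,000/well) stromal cells plated in 384-well plates. After 24 h, test compound added at 8 concentrations; incubated 72 h at 37°C/5% CO₂. Viability read by CellTiter-Glo ATP luminescence. Toxicity called when mean signal fell 3 SD (BMSC) or 5 SD (OP9) below DMSO control at concentrations below 20 μM.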

[9] = tested on: murine AML cell lines; assay: Murine myeloid cell line viability; type: cell-based; conditions: Mus musculus, 72 h, read-out: EC50 against murine AML cell lines
[10] = tested on: dsRed+ LSCe cells and GFP+ HSPCs; assay: Admixed LSCe cells and HSPCs co-cultured with primary BMSCs, direct treatment; type: cell-based, mouse; conditions: 200 nM lovastatin, assessed 5 days later
Summary of the method: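 Primary BMSC monolayers from C57BL/6 mice plated in 384-well format. 3 days later, 800 dsRed⁺ LSCe cells and 1600 GFP⁺ HSPCs (UbiquitinC-GFP mice) added. Test compound or DMSO added 24 h later and incubated 5 days. Wells imaged in dsRed and GFP channels at 10x; total cell area per well quantified for each channel. Mean ± SEM of quadruplicates, two independent experiments.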

[11] = tested on: normal HSPC (CD34+ cells from umbilical cord blood); assay: Human CAFC assay, normal CD34+ cord blood cells on MS-5 stroma; type: cell-based; conditions: treated 6 days, assessed at 5 weeks
[12] = tested on: MOZ-TIF2 LSCe cells; assay: MOZ-TIF2 LSCe cell co-culture with BMSCs; type: cell-based; conditions: Mus musculus, BMSC, read-out: EC50, MOZ-TIF2 LSCe cells in co-culture
[13] = tested on: LSCe cells and HSPCs; conditions: mixed cultures exposed ex vivo 48 hours to 5 μM lovastatin; relative to DMSO
[14] = tested on: LSCe cells; assay: Limiting dilution syngeneic transplantation of ex vivo treated LSCe co-cultures; parameters: species or system mouse; conditions: 500 to 10,000 LSCe cells, 24-hour ex vivo exposure to 5 μM lovastatin in co-culture with BMSCs
[15] = tested on: LSCe cells; assay: Mevalonate rescue of lovastatin treatment in LSCe/OP9 co-culture; type: cell-based, mouse; conditions: 2 mM mevalonate, 1 μM lovastatin, OP9 stroma
Summary of the method: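 GFP⁺ OP9 stroma (13,500 per well) was plated on gelatin-coated 96-well plates. After 24 h, 2,000 sorted mouse LSCe cells were added. About 24 h later, 2 mM mevalonolactone and/or 1 μM lovastatin were added together, at constant DMSO (0.2% final). After 3 days, medium was fully changed and reagents were re-added.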

[16] = tested on: AML; conditions: phase 1 clinical trial in AML; cited from earlier work
[17] = tested on: FLT3-mutated AML; conditions: cited from earlier work

With `CC1(C)C(C(=O)Nc2ccc(S(=O)(=O)c3ccc(NC(=O)C4C(C)(C)C4(C)C)cc3)cc2)C1(C)C` [BRD7116] the “inhibition of AML cell lines” value ([1]; at 20 μM) was ~ 50%, the “change in stromal morphology” value [2] was “not accompanied by an obvious change in stromal morphology” and the “relative inhibition of LSCe cells and HSPCs on pretreated stroma” value [3] was “preferentially inhibited the LSCe cells compared to HSPCs”. For the same compound, the “transcriptional changes (GSEA)” value [4] was “induced transcriptional changes consistent with myeloid differentiation”, the EC50 [5] was 200 nM and the “activity against patient-derived primary human leukemia cells (cobblestone area formation)” value [6] was “showed activity”. The “activity against normal HSPCs” value ([7]; co-cultured on primary BMSC stroma) was “limited activity” and the “stromal cell viability (CellTiter-Glo)” value [8] was “without evidence of altered stromal cell viability”.

For `CC(C)c1c(C(=O)Nc2ccccc2)c(-c2ccccc2)c(-c2ccc(F)cc2)n1CC[C@@H](O)C[C@@H](O)CC(=O)O` [atorvastatin], the “selective inhibition of LSCe cells relative to normal HSPCs” value [5] was “selectively inhibited LSCe cells relative to normal HSPCs”.

With `CC1=C(O)C(=O)C=C2C1=CC=C1[C@@]2(C)CC[C@@]2(C)[C@@H]3C[C@](C)(C(=O)O)CC[C@]3(C)CC[C@]12C` [celastrol] the “validated hit from the screen” value [5] was “among the 155 validated hits”.

For `COCc1c(C(C)C)nc(C(C)C)c(/C=C/[C@@H](O)C[C@@H](O)CC(=O)O)c1-c1ccc(F)cc1` [cerivastatin], the “selective inhibition of LSCe cells relative to normal HSPCs” value [5] was “selectively inhibited LSCe cells relative to normal HSPCs”.

With `CC(C)n1c(/C=C/C(O)CC(O)CC(=O)O)c(-c2ccc(F)cc2)c2ccccc21` (centres unmarked) [fluvastatin] the “selective inhibition of LSCe cells relative to normal HSPCs” value [5] was “selectively inhibited LSCe cells relative to normal HSPCs”.

For `CC[C@H](C)C(=O)O[C@H]1C[C@@H](C)C=C2C=C[C@H](C)[C@H](CC[C@@H]3C[C@@H](O)CC(=O)O3)[C@H]21` [lovastatin], the EC50 ([1]; read-out: EC50 against human AML cell lines) was > 2000 nM, the EC50 [9] was > 2000 nM and the EC50 [5] was ~200 nM. For the same compound, the “activity against patient-derived primary human leukemia cells (cobblestone area formation)” value [6] was “inhibited cobblestone area formation for all 6 patient-derived AML samples”, the “relative inhibition of admixed LSCe cells and HSPCs” value [10] was “selectively inhibited the dsRed^+ leukemia cells while sparing the GFP^+ HSPCs” and the “toxicity to normal HSPCs” value ([7]; concentrations as high as 20 μM, co-culture with BMSCs) was “no apparent toxicity”. For the same compound, the “inhibition of normal HSPC cobblestone area formation” value [11] was “no inhibition”, the EC50 [12] was < 250 nM and the “survival of transplanted mice” value [13] was “survived substantially longer”. For the same compound, the “leukemia development after transplantation” value [14] was “only one animal in the lovastatin group developed leukemia by 11.5 weeks”.

For `CC(O)(CCO)CC(=O)O` (centres unmarked) [mevalonate], the “rescue of the anti-leukemia effects of lovastatin” value [15] was “fully rescued”.

With `CCCCc1ccc2[nH]c(NC(=O)OC)nc2c1` [parbendazole] the EC50 ([1]; read-out: EC50, AML cell line viability) was < 625 nM.

In the case of `C=C1C(=O)O[C@H]2[C@H]1CC/C(C)=C/CC[C@@]1(C)O[C@@H]21` [parthenolide], the “validated hit from the screen” value [5] is reported as “among the 155 validated hits”.

In the case of `CC[C@H](C)C(=O)O[C@H]1C[C@H](O)C=C2C=C[C@H](C)[C@H](CC[C@@H](O)C[C@@H](O)CC(=O)O)[C@H]21` [pravastatin], the “anti-leukemia effect in patients” value [16] is given as “preliminary evidence of an anti-leukemia effect”, the “scoring in LSCe co-culture assay” value [5] is given as “did not score” and the “scoring in model of FLT3-mutated AML” value [17] is given as “did not score”.

In the case of `CC(C)c1nc(N(C)S(C)(=O)=O)nc(-c2ccc(F)cc2)c1/C=C/[C@@H](O)C[C@@H](O)CC(=O)O` [rosuvastatin], the “selective inhibition of LSCe cells relative to normal HSPCs” value [5] is reported as “selectively inhibited LSCe cells relative to normal HSPCs”.

With `CCC(C)(C)C(=O)O[C@H]1C[C@@H](C)C=C2C=C[C@H](C)[C@H](CC[C@@H]3C[C@@H](O)CC(=O)O3)[C@H]21` [simvastatin] the “selective inhibition of LSCe cells relative to normal HSPCs” value [5] was “selectively inhibited LSCe cells relative to normal HSPCs”.

For `Cc1c(C)c2c(c(C)c1O)CCC(C)(COc1ccc(CC3SC(=O)NC3=O)cc1)O2` (centres unmarked) [troglitazone], the “sensitivity of AML cell lines” value ([1]; concentrations as high as 35 μM) was “none of the AML cell lines tested was sensitive” and the “change in stromal morphology” value [2] was “dose-dependent adipocytic change in the stroma”.

— publication PMC4009363 (Nature chemical biology, 2013)
